The source made the active and inactive calls. The calls are words filed in the database; no cut-off is given here.
Assays:
[1] = test system: HCT-116; assay: Antiproliferative activity against human HCT-116 cells assessed as inhibition of cell proliferation at 2 uM incubated for 48 hrs by MTT assay relative to control; format: functional
In short: (§1)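 Cryopreserved cells thawed at 37 °C, cultured one day, then seeded at 5000–10,000 cells/well in 96-well plates and left overnight to attach. Compound added at a single concentration or as a gradient series and incubated 48 h. MTT solution added and absorbance read.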

[2] = test system: HepG2; assay: Antiproliferative activity against human HepG2 cells assessed as inhibition of cell proliferation incubated for 48 hrs by MTT assay; format: functional, cell-based; conditions: HepG2, 48 h; in short: as §1
[3] = test system: MCF7; assay: Antiproliferative activity against human MCF7 cells assessed as inhibition of cell proliferation at 2 uM incubated for 48 hrs by MTT assay relative to control; format: functional; in short: as §1
[4] = test system: HepG2; assay: Antiproliferative activity against human HepG2 cells assessed as inhibition of cell proliferation at 2 uM incubated for 48 hrs by MTT assay relative to control; format: functional; in short: as §1
[5] = Cytotoxicity against human MCF-10A cells assessed as inhibition of cell proliferation at 2 uM incubated for 48 hrs by MTT assay; format: cell-based; in short: as §1
[6] = target: T1, Bromodomain-containing protein 4 (Homo sapiens, UniProt O60885); assay: Inhibition of BRD4-BD1 (unknown origin) preincubated for 15 mins followed by substrate addition and measured after 1 hr
[7] = test system: U-266; assay: Antiproliferative activity against human U-266 cells assessed as inhibition of cell proliferation incubated for 48 hrs by MTT assay; format: functional, cell-based; conditions: U-266, 48 h; in short: as §1
[8] = test system: CT26; assay: Antiproliferative activity against […] assessed as inhibition of cell proliferation at 2 uM incubated for 48 hrs by MTT assay relative to control; format: functional; conditions: Mus musculus; in short: as §1
[9] = test system: U-266; assay: Antiproliferative activity against human U-266 cells assessed as inhibition of cell proliferation at 0.1 uM incubated for 48 hrs by MTT assay relative to control; format: functional; in short: as §1
[10] = test system: CT26; assay: Antiproliferative activity against […] assessed as inhibition of cell proliferation incubated for 48 hrs by MTT assay; format: functional, cell-based; conditions: Mus musculus, CT26, 48 h; in short: as §1
[11] = test system: U-266; assay: Induction of apoptosis in human U-266 cells incubated for 48 hrs by Annexin-V/FITC and PI staining based flow cytometry analysis; format: functional, cell-based; conditions: dose 1-8 µM
In short: (§2)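 U266 cells seeded at 1 × 10⁵ per 2 mL well in six-well plates and exposed to 1, 2 or 8 μM for 48 h. Cells collected, washed twice in cold PBS and resuspended in binding buffer. Annexin V-FITC added for 15 min, then PI for 5 min, both at 37 °C in the dark. Analysed by flow cytometry.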

[12] = target: T1, Bromodomain-containing protein 4; assay: Potency index, ratio of 6-(3,5-Dimethylisoxazol-4-yl)-1-methyl-4-phenyl-3,4-dihydroquinazolin-2(1H)-one IC50 to test compound IC50 for inhibition of BRD4-BD1 (unknown origin)
[13] = test system: U-266; assay: Induction of apoptosis in human U-266 cells assessed as viable cells at 2 uM incubated for 48 hrs by Annexin-V/FITC and PI staining based flow cytometry analysis (reference value: 92.6 %); format: functional; conditions: read-out: Activity; in short: as §2
[14] = test system: U-266; assay: Induction of apoptosis in human U-266 cells assessed as necrotic cells at 1 uM incubated for 48 hrs by Annexin-V/FITC and PI staining based flow cytometry analysis (reference value: 5.99 %); format: functional; in short: as §2
[15] = test system: U-266; assay: Induction of apoptosis in human U-266 cells assessed as early apoptotic cells at 2 uM incubated for 48 hrs by Annexin-V/FITC and PI staining based flow cytometry analysis (reference value: 1.36 %); format: functional; in short: as §2
[16] = test system: U-266; assay: Induction of apoptosis in human U-266 cells assessed as early apoptotic cells at 1 uM incubated for 48 hrs by Annexin-V/FITC and PI staining based flow cytometry analysis (reference value: 1.36 %); format: functional; in short: as §2
[17] = test system: U-266; assay: Induction of apoptosis in human U-266 cells assessed as viable cells at 8 uM incubated for 48 hrs by Annexin-V/FITC and PI staining based flow cytometry analysis (reference value: 92.6 %); format: functional; conditions: read-out: Activity; in short: as §2
[18] = test system: U-266; assay: Induction of apoptosis in human U-266 cells assessed as late apoptotic cells at 1 uM incubated for 48 hrs by Annexin-V/FITC and PI staining based flow cytometry analysis (reference value: 0.032 %); format: functional; in short: as §2
[19] = test system: U-266; assay: Induction of apoptosis in human U-266 cells assessed as nucleus condensation at 1 to 8 uM incubated for 48 hrs by DAPI staining based fluorescence microscopic analysis; format: functional, cell-based; conditions: dose 1-8 µM
In short: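 U266 cells plated at 20000 cells/well in 12-well plates overnight, then treated at 1, 2 and 8 μM for 48 h. After a PBS wash, cells were stained with DAPI for 5 min, washed again and imaged under a fluorescence microscope for nuclear condensation.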

[20] = test system: U-266; assay: Induction of apoptosis in human U-266 cells assessed as necrotic cells at 8 uM incubated for 48 hrs by Annexin-V/FITC and PI staining based flow cytometry analysis (reference value: 5.99 %); format: functional; in short: as §2
[21] = test system: U-266; assay: Induction of cell cycle arrest in human U-266 cells assessed as increase in accumulation at G0/G1 phase at 1 to 2 uM incubated for 48 hrs by PI staining based flow cytometry analysis; format: functional; conditions: dose 1-2 µM
In short: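 U266 cells seeded at 1 × 10⁵ per 2 mL well in six-well plates and treated at 1 and 2 μM for 48 h. Cells harvested, fixed in 70% ethanol on ice for 30 min and washed in PBS. Stained with PI (0.05 mg/mL) plus RNaseA (0.5 mg/mL) for 30 min at room temperature in the dark, then analysed by flow cytometry for cycle distribution.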

[22] = test system: U-266; assay: Induction of apoptosis in human U-266 cells assessed as late apoptotic cells at 2 uM incubated for 48 hrs by Annexin-V/FITC and PI staining based flow cytometry analysis (reference value: 0.032 %); format: functional; in short: as §2
[23] = test system: U-266; assay: Induction of apoptosis in human U-266 cells assessed as necrotic cells at 2 uM incubated for 48 hrs by Annexin-V/FITC and PI staining based flow cytometry analysis (reference value: 5.99 %); format: functional; in short: as §2
[24] = test system: U-266; assay: Induction of apoptosis in human U-266 cells assessed as viable cells at 1 uM incubated for 48 hrs by Annexin-V/FITC and PI staining based flow cytometry analysis (reference value: 92.6 %); format: functional; conditions: read-out: Activity; in short: as §2
[25] = test system: U-266; assay: Induction of apoptosis in human U-266 cells assessed as late apoptotic cells at 8 uM incubated for 48 hrs by Annexin-V/FITC and PI staining based flow cytometry analysis (reference value: 0.032 %); format: functional; in short: as §2
[26] = test system: U-266; assay: Induction of apoptosis in human U-266 cells assessed as early apoptotic cells at 8 uM incubated for 48 hrs by Annexin-V/FITC and PI staining based flow cytometry analysis (reference value: 1.36 %); format: functional; in short: as §2

| SMILES | inhibition at 2 µM [1] [%] | IC50 [2] [µM] | inhibition at 2 µM [3] [%] | inhibition at 2 µM [4] [%] | inhibition at 48 h, 2 µM [5] [%] | IC50 [6] [µM] | IC50 [7] [µM] | inhibition at 2 µM [8] [%] | inhibition at 0.1 µM [9] [%] | IC50 [10] [µM] | other results |
| --- | --- | --- | --- | --- | --- | --- | --- | --- | --- | --- | --- |
| Cc1noc(C)c1-c1ccc2c(c1)C(c1ccccc1)N(CCOCCN1CCN(c3ccc4nnc(Cl)n4n3)CC1)C(=O)N2C (stereo not given) | 18.7 | 21 | 34.7 | 36.7 | 6 | 0.012 | 3.05 | 25.1 | 29.5 | 22.9 |  |
| Cc1sc2c(c1C)C(c1ccc(Cl)cc1)=N[C@@H](CC(=O)OC(C)(C)C)c1nnc(C)n1-2 | 30.3 | 18.4 | 35.4 | 22.2 | 6.5 |  | 3.45 | 37.9 | 35.7 | 28.7 |  |
| Cc1noc(C)c1-c1ccc2c(c1)C(c1ccccc1)N(CCCCCN1CCN(c3ccc4nnc(Cl)n4n3)CC1)C(=O)N2C (stereo not given) | 39 | 14 | 33.4 | 39.8 | 9.3 | 0.0088 | 1.99 | 33.8 | 48.4 | 11.8 |  |
| Cc1noc(C)c1-c1ccc2c(c1)C(c1ccccc1)N(Cc1nnc(-c3ccccc3)o1)C(=O)N2C (stereo not given) | 31.4 | 19.5 | 34.1 | 34.7 | 12.4 | 0.055 | 3.45 | 30.1 | 26.7 | 21.2 |  |
| Cc1noc(C)c1-c1ccc2c(c1)C(c1ccccc1)N(CCCCCCN1CCN(c3ccc4nnc(Cl)n4n3)CC1)C(=O)N2C (stereo not given) | 44.7 | 9.45 | 33.1 | 51.9 | 5.3 | 0.0031 | 2.12 | 20.3 | 45.5 | 7.95 |  |
| Cc1noc(C)c1-c1ccc2c(c1)C(c1ccccc1)NC(=O)N2C (stereo not given) | 27.8 | 18.8 | 33.5 | 32.5 | 6.8 | 0.053 | 35.4 | 44 | 13.1 | 36 |  |
| Cc1noc(C)c1-c1ccc2c(c1)C(c1ccccc1)N(CCCCN1CCN(c3ccc4nnc(Cl)n4n3)CC1)C(=O)N2C (stereo not given) | 61.8 | 16.7 | 35.5 | 46.7 | 11.6 | 0.003 | 2.11 | 41 | 52.3 | 15.8 | Activity [11]: Dose-Dependent Effect; Ratio IC50 [12]: 8; viability at 2 µM [13]: 77.6%; Activity [14]: 3.06%; Activity [15]: 14.8%; Activity [16]: 13.2%; viability at 8 µM [17]: 65.4%; Activity [18]: 1.23%; Activity [19]: Active; Activity [20]: 5.11%; Activity [21]: Active; Activity [22]: 2.91%; Activity [23]: 4.6%; viability at 1 µM [24]: 82.6%; Activity [25]: 6.75%; Activity [26]: 22.7% |
